ADAM17 inh = ADAM17 inhibitors, primary screen, biochemical, QFRET; Disintegrin and metalloproteinase domain-containing protein 17 (Homo sapiens), P78536; 0.83% of 370,000 active; inhibition, % at 6.95 µM; recombinant ADAM17, EDANS/DABCYL FRET peptide cleavage; AID 720648, 2013;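 active = inhibition above the mean of compounds lying between control limits plus 3 SD, set per campaign, cut at about 8.5% in these data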;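 note: 0% = DMSO-only wells as the low control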
Target sequence (P78536 215-824 limits assumed): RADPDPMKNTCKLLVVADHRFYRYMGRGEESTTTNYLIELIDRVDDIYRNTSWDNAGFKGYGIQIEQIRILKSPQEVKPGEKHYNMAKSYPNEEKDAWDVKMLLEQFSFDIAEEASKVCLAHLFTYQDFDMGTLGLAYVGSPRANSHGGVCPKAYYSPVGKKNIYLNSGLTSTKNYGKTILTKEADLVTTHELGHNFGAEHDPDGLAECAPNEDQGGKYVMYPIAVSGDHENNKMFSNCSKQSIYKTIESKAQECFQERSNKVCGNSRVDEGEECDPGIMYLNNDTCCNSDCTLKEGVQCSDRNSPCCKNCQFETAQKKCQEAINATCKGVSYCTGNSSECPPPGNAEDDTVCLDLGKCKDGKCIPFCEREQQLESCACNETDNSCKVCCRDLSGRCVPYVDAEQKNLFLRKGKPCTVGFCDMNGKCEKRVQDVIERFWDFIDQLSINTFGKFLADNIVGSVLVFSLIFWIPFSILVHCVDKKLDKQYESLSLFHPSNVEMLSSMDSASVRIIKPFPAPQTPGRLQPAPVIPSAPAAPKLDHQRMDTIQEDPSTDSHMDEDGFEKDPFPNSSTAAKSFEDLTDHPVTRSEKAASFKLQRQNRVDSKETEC
MPTP block = mitochondrial permeability transition pore inhibitors, primary screen, biochemical, isolated mouse mitochondria, absorbance; Ca2+ swelling absorbance, 30 min; inhibition, % at 10 µM; 1.4% of 360,000 active;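 active = inhibition of 50% or more, scaled per plate between neutral and stimulator controls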;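 note: 0% = DMSO wells given calcium and 100% = 1 mM EGTA wells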
ADAM10 inh = human ADAM10 inhibitors, primary screen, biochemical, QFRET, HTS | Disintegrin and metalloproteinase domain-containing protein 10 (Homo sapiens), O14672 | recombinant ADAM10, EDANS/DABCYL FRET peptide cleavage, 3 h | inhibition, % at 7 µM | 0.62% of 370,000 active | AID 720582, 2013;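 active = inhibition above a per-campaign cutoff equal to the mean of compounds falling between control-based bounds plus 3 SD, cut at about 20% in these data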;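 note: 0% = DMSO wells while the 100% control is not disclosed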
MT1-MMP act inh = blockers of MT1-MMP proenzyme processing, primary screen, HT1080 RFP-PRO-GFP cells, GFP/RFP fluorescence | GFP/RFP ratio change, % at 20 µM | AID 651647, 2012 | GFP/RFP ratio fluorescence, overnight; percent of plate control window, DMSO zero | 0.061% of 360,000 active | Matrix metalloproteinase-14 (Homo sapiens), P50281;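 active = GFP/RFP ratio change of at least 30% with cell ATP level not reduced by more than half and red fluorescence within 50% of control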
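Material: RFP-PRO-GFP reporter HT1080 cells. Dosing: single-point 20 µM compound, 1% DMSO. Controls: DMSO and RFP-L50D-GFP cell wells. Timing: cells overnight before dosing, compound overnight, 37 °C, 5% CO2. Measure: GFP/RFP fluorescence ratio.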
NR3A LBD binder = binders of NR3A ligand-binding domain, primary screen, biophysical, differential scanning fluorimetry, uHTS; Tm shift relative to glycine control, % at 25 µM; AID 1259313, 2017; NR3A LBD differential scanning fluorimetry, Tm shift; 0% = protein alone, 100% = glycine-bound protein; 2.5% of 340,000 active;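 active = melting temperature shift of at least 10% of the positive control shift, at one fixed dose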
SKN-1 inh = suppressors of acrylamide-induced Pgst-4::GFP reporter in worms, primary screen, SKN-1 inhibitor project, whole organism, uHTS, GFP/RFP fluorescence ratio, strain VP596 | 0.49% of 360,000 active | inhibition, % at 21.8 µM | C. elegans VP596 Pgst-4::GFP/RFP ratio, 24 h | AID 624304, 2012;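 active = interference check ratio from 0.5 to 1.5 plus GFP to RFP signal ratio inhibition reaching or exceeding a fixed threshold, cut at about 30% in these data, passing the limit was not always enough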
ADAM10 confirm = human ADAM10 inhibitors, confirmation, biochemical, QFRET, triplicate; 1% of 2,100 active; shares compounds with ADAM10 inh; inhibition, % at 6.95 µM; ADAM10 QFRET peptide cleavage, EDANS fluorescence;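 active = inhibition above about 20% chosen separately for each screening run, limit read from the data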;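 note: 0% = DMSO wells and 100% = marimastat wells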
ADAM17 ctr = ADAM17 inhibitors, counter-screen for ADAM10 exosite inhibitor project, biochemical, QFRET, high throughput; inhibition, % at 6.95 µM; shares compounds with ADAM10 inh; 0.5% of 2,100 active; ADAM17 QFRET peptide cleavage, EDANS fluorescence; AID 743214, 2013;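 active = mean triplicate inhibition above the solvent-only control wells' mean plus 3 SD, cut at about 12% in these data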;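 note: 0% = DMSO wells and 100% = marimastat wells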
Numbers without * were called inactive; i = inactive; x = no result shown; ! = a repeat was not active. In the library only some 4.7% were active in any assay of this set; here they are far more common.

SMILES	ADAM17 inh	MPTP block	ADAM10 inh	MT1-MMP act inh	NR3A LBD binder	SKN-1 inh	ADAM10 confirm	ADAM17 ctr
Cc1ccc(Cl)cc1N1CCN(C(=O)c2ccc(CS(=O)Cc3ccc(Cl)cc3)o2)CC1 (configuration not stated)	3	0	23*	3	-1	4	3	2
Cc1nnc(N/N=C/C(C)c2ccccc2)[nH]c1=O (configuration not stated)	-3	2	-14	3	-2	-6	x	x
CCOc1cc(/C=C2/SC(=S)N(Cc3ccccc3)C2=O)ccc1O	3	3	-4	-32	6	-10	x	x
O=C(COC(=O)Cc1c(Cl)cccc1Cl)Nc1ccccc1-c1ccccc1	8	1	23*	-3	2	2	3	2
COc1cccc(/C(=N/O)C2CC2c2ccc(Cl)cc2)c1 (configuration not stated)	7	0	22*	0	-7	11	6	1
Cc1ccccc1-c1csc(C(O)(c2ccccc2)C(F)(F)F)n1 (configuration not stated)	7	1	13	-5	x	5	x	x
CSc1ccc(Cn2c(C)c(C(=O)NCc3ccc(Cl)c(Cl)c3)sc2=O)cc1	8	0	21*	5	x	-3	10	4
Cc1noc(C)c1COc1ccccc1C(=O)N1CCN(c2cccc(C(F)(F)F)c2)CC1	1	0	1	0	1	-6	x	x
O=C(O)c1cc(-n2nnnc2SCc2ccc([N+](=O)[O-])cc2)ccc1Cl	1	0	-1	3	0	-1	x	x
Cc1cc(NC(=O)CN2CCC(n3nnc4cc(C(F)(F)F)ccc43)CC2)no1	-4	0	4	10	1	-2	x	x
Cc1onc(-c2ccccc2)c1C(=O)N/N=C/c1ccc(O)c([N+](=O)[O-])c1	-2	-1	6	8	2	6	x	x
CC(C)C[C@H](NC(=O)c1nc[nH]c1C(=O)NCc1ccccc1)C(=O)OC(C)(C)C	8	0	22*	-5	-27	16	5	1
CC(C)C[C@H](NC(=O)c1[nH]cnc1C(=O)Nc1ccc(CNC(=O)OC(C)(C)C)cc1)C(=O)OC(C)(C)C	9.1*	-1	25*	-22	-9	3	25*	6
O=C(C1CCN(S(=O)(=O)c2ccccc2)CC1)N1CCc2ccccc21	-1	0	-2	-2	0	-10	x	x
Cc1ccc(S(=O)(=O)NCCC(c2ccccc2)c2ccco2)cc1 (configuration not stated)	2	5	6	1	0	7	x	x
COc1ccc(OC)c(-c2cc(C3CCN(c4ncccc4[N+](=O)[O-])CC3)[nH]n2)c1	8	0	24*	-13	-10	4	3	1
CCOC(=O)[C@]12CCCC=C1N(Cc1ccc(Cl)cc1Cl)C(=O)[C@H](CC(=O)NCCc1ccccc1OC)C2	4	-2	23*	-2	x	-2	6	2
CCCSc1ncc(Cl)c(C(=O)Nc2ccc(S(=O)(=O)N3CC(C)OC(C)C3)cc2)n1 (configuration not stated)	7	4	20*	-2	-5	18	10	4
CC(O)(c1cccc(F)c1)c1nc(-c2cc3ccccc3o2)cs1 (configuration not stated)	6	10	22*	-4	x	22	6	2
O=[N+]([O-])c1ccc(N/N=C/c2cccc(O)c2O)c(S(=O)(=O)N2CCOCC2)c1	8	20	30*	-1	30*	7	7	3
Cc1ccc(OCc2cc(C(=O)N3CCCCCCC3)no2)cc1C	-3	0	5	-1	2	21	x	x
COc1ccccc1OCC(=O)NCCS(=O)(=O)N1CCN(c2ccccc2)CC1	5	-1	-1	-2	2	-5	x	x
O=C(COc1ccc(F)cc1Br)N1CCN(c2ncccn2)CC1	-5	-3	-4	1	-1	4	x	x
CCOc1ccc2ccccc2c1/C=N\NC(=O)c1ccc([N+](=O)[O-])cc1	-1	10	1	6	0	-3	x	x
O=C1N(CCCO)CCC12CCC(c1ccccc1)CC2 (configuration not stated)	3	x	88*!	x	x	x	1	0
SMILES	ADAM17 inh	MPTP block	ADAM10 inh	MT1-MMP act inh	NR3A LBD binder	SKN-1 inh	ADAM10 confirm	ADAM17 ctr
c1ccc(N2CCN(C3CCSC3)CC2)cc1 (configuration not stated)	-1	0	0	2	0	13	x	x
CC(CC(=O)O)CC(=O)Nc1cc([N+](=O)[O-])ccc1O (configuration not stated)	1	-1	20*	12	-1	-7	4	1
CC(=O)NNC(=S)Nc1cc(S(=O)(=O)N(C)C)ccc1C	1	-2	1	-4	0	0	x	x
Cc1ccc(C(=O)NCCSC2CCCCC2)cc1S(=O)(=O)Nc1ccccc1	6	28	24*	-7	16*	7	6	1
O=C(NC(=S)Nc1ccccc1N1CCCC1)c1ccc(-c2cccc([N+](=O)[O-])c2)o1	3	0	20*	-4	-4	8	2	1
Cn1c2ccccc2c2cc(/C=N/NC(=O)c3ccccc3F)ccc21	-16	-1	-74	2	-8	-11	x	x
OCC[C@H]1C[C@@H](O)[C@H](O)[C@@]2(CCCc3ccccc3O2)O1	-2	0	1	-4	-1	-11	x	x
CC(C)C[C@H](NC(=O)c1[nH]cnc1C(=O)N[C@@H](C)C(=O)OC(C)(C)C)C(=O)OCc1ccccc1	12*	0	21*	-6	-21	-15	4	1
